# According to ChEMBL document CHEMBL1123965, “Substituted 1,3,4-thiadiazoles with anticonvulsant activity. 4. Amidines” (J Med Chem, 1988):
# Experiments:
# Mus musculus [1] = experiment: Anticonvulsant activity in mouse maximal electroshock test 1 hr following p.o. administration.; type: functional; details: po
# In short: (§1)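 Male BKW mice (LACA origin), 18–22 g; compound dissolved or suspended in 2% Tween 80 in distilled water, given po, tested 1 h later. Corneal electrodes delivered 4-ms pulses, 50 Hz, 80 V for 0.3 s. End point was block of hind limb tonic seizure; ED50 with limits from probit analysis (Bliss computerized method).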
# Mus musculus [2] = experiment: Anticonvulsant activity in mouse maximal metrazole seizure test 1 hr following p.o. administration.; type: functional; details: po
# In short: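 Male BKW mice (LACA origin), 18–22 g, dosed orally with compound in 2% Tween 80/distilled water (solution or suspension). Leptazol 120 mg/kg ip given 1 h after oral dose to provoke maximal seizures. ED50 with limits obtained by Bliss probit analysis.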
# [3] = The dose at which 50% of the mouse fell off the rotarod; type: ADME, organism-based; details: in vivo
# In short: (§2)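 Male BKW mice (18–22 g), trained beforehand to stay on a 3-cm-diameter rod turning at 16 rpm; dosed po in 2% Tween 80/water and tested 1 h later. TD50 (dose at which half fall off) by probit analysis. Sedation, ataxia, loss of righting reflex and death noted by visual observation after oral dosing.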
# Mus musculus [4] = species: Mus musculus; experiment: Lethal dose was determined; type: toxicity, organism-based; details: in vivo
# In short: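 Male BKW mice (LACA origin, 18–22 g) were dosed orally with compound dissolved or suspended in 2% Tween 80 in distilled water. Before anticonvulsant testing, animals were observed visually for sedation, ataxia, loss of righting reflex and death. The value is reported in the rotorod column, which was read 1 h after oral dosing.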
# Mus musculus [5] = experiment: The dose at which 50% of the mouse fell off the rotarod; Sedative at 100 mg/kg; type: ADME, organism-based; set-up: dose 100 mg/kg; details: in vivo; in short: as §2
# Mus musculus [6] = experiment: Anticonvulsant activity in mice (1h after dosing, po) was determined by maximal electroshock test; type: functional; in short: as §1
# Mus musculus [7] = experiment: The dose at which 50% of the mouse fell off the rotarod; Sedative at 142 mg/kg; type: ADME, organism-based; set-up: dose 142 mg/kg; details: in vivo; in short: as §2
# Mus musculus [8] = experiment: The dose at which 50% of the mouse fell off the rotarod; Toxic at 200 mg/kg; type: toxicity, organism-based; set-up: dose 200 mg/kg; details: in vivo; in short: as §2
SMILES,ED50 (Mus musculus [1]),ED50 (Mus musculus [2]),TD50 [3],also measured
CCCC/N=C(/C)Nc1nnc(-c2ccccc2C)s1,48 mg/kg,46 mg/kg,> 100 mg/kg,–
Cc1ccccc1-c1nnc(/N=C/Nc2nnc(-c3ccccc3C)s2)s1,> 200 mg/kg,> 200 mg/kg,–,–
C/C(=N/Cc1ccccc1)Nc1nnc(-c2ccccc2C)s1,86 mg/kg,102 mg/kg,> 200 mg/kg,–
CCCC/N=C(/C)Nc1nnc(-c2ccccc2C(F)(F)F)s1,33 mg/kg,21 mg/kg,~70 mg/kg,–
CC(=N)Nc1nnc(Cc2ccccc2)s1,31 mg/kg,50 mg/kg,200 mg/kg,–
c1ccc(-c2ccccc2-c2nnc(C3=NCCN3)s2)cc1,103 mg/kg,77 mg/kg,–,LD30 (Mus musculus [4]): 200 mg/kg
CC(=N)Nc1nnc(-c2ccccc2C)s1,–,78 mg/kg,–,TD50 (Mus musculus [5]): Sedative at 100 mg/kg; ED50 (Mus musculus [6]): 200 mg/kg
C/C(=N\c1nnc(-c2ccccc2C)s1)N1CCOCC1,108 mg/kg,148 mg/kg,–,TD50 (Mus musculus [7]): Sedative at 142 mg/kg
CCCC/N=C(/C)Nc1nnc(-c2ccccc2-c2ccccc2)s1,121 mg/kg,90 mg/kg,> 200 mg/kg,–
CCN(CC)/C(C)=N/c1nnc(-c2ccccc2C)s1,81 mg/kg,84 mg/kg,> 200 mg/kg,–
CC(=N)Nc1nnc(-c2ccccc2C(F)(F)F)s1,18 mg/kg,19 mg/kg,~80 mg/kg,–
CC(=N)Nc1nnc(-c2ccccc2-c2ccccc2)s1,–,–,> 100 mg/kg,–
N=C(Cc1ccccc1)Nc1nnc(Cc2ccccc2)s1,86 mg/kg,45 mg/kg,> 500 mg/kg,–
CCCC/N=C(/Cc1ccccc1)Nc1nnc(-c2ccccc2C(F)(F)F)s1,> 200 mg/kg,> 100 mg/kg,–,–
CCCC(=N)Nc1nnc(-c2ccccc2C(F)(F)F)s1,63 mg/kg,60 mg/kg,150 mg/kg,–
CCCC/N=C(\N)c1nnc(-c2ccccc2C)s1,> 200 mg/kg,~142 mg/kg,–,TD50 (Mus musculus [8]): Toxic at 200 mg/kg
CCCC/N=C(\Nc1nnc(-c2ccccc2-c2ccccc2)s1)C(C)C,> 200 mg/kg,> 100 mg/kg,–,–
Cc1ccccc1-c1nnc(C2=NCCN2)s1,> 100 mg/kg,> 200 mg/kg,–,–
